Source: BindingDB's records for doi:10.1021/jm301253y (University of Florida, 2013)

Assays:
[1] = target: Melanocortin receptor 4 (Mus musculus, UniProt P56450); experiment: Agonist activity at mouse MC4 receptor expressed in HEK293 cells after 6 hrs by cAMP-based beta-galactosidase reporter gene assay
Outline: (§1)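 HEK-293 cells stably expressing the mouse receptor, kept in DMEM with 10% fetal calf serum, transfected with CRE/β-galactosidase reporter. Efficacy is relative to NDP-MSH on the same plate. EC50 is the mean of duplicate wells from three or more independent experiments, fitted by nonlinear least squares.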

[2] = target: Melanocortin receptor 5 (Mus musculus, UniProt P41149); experiment: Agonist activity at mouse MC5 receptor expressed in HEK293 cells after 6 hrs by cAMP-based beta-galactosidase reporter gene assay; outline: as §1
Sequence of Melanocortin receptor 5 (P41149 whole entry): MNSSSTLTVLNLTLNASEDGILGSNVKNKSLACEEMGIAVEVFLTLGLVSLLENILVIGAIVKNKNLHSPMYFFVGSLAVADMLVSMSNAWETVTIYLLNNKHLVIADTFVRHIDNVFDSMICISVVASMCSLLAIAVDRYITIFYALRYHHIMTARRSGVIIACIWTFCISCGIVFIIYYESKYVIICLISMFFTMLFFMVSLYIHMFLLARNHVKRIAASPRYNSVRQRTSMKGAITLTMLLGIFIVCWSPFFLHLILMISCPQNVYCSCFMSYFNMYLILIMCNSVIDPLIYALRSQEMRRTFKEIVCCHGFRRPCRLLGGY

[3] = target: Melanocyte-stimulating hormone receptor (Mus musculus, UniProt Q01727); experiment: Agonist activity at mouse MC1 receptor expressed in HEK293 cells after 6 hrs by cAMP-based beta-galactosidase reporter gene assay; outline: as §1
Sequence of Melanocyte-stimulating hormone receptor (Q01727 whole entry): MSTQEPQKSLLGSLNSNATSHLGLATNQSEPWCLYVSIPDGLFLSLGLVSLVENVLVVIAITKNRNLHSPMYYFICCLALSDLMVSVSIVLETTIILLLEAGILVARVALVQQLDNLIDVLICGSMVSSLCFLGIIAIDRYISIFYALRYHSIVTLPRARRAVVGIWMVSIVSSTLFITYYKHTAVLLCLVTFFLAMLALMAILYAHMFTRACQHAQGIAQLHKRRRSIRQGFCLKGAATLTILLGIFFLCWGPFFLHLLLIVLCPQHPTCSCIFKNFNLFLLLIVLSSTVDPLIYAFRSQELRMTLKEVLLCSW

[4] = target: Melanocortin receptor 3 (Mus musculus, UniProt P33033); experiment: Agonist activity at mouse MC3 receptor expressed in HEK293 cells after 6 hrs by cAMP-based beta-galactosidase reporter gene assay; outline: as §1
Sequence of Melanocortin receptor 3 (P33033 whole entry): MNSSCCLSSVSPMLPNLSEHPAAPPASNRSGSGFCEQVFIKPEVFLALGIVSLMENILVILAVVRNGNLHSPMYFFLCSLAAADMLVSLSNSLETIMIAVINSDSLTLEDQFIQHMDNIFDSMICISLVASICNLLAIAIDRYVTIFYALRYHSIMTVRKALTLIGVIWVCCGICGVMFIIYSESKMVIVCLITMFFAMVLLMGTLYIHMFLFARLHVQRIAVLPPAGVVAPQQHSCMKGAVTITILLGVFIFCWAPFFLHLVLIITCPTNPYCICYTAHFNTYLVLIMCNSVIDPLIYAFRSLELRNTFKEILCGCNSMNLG

Sequence of Melanocortin receptor 4 (P56450 whole entry): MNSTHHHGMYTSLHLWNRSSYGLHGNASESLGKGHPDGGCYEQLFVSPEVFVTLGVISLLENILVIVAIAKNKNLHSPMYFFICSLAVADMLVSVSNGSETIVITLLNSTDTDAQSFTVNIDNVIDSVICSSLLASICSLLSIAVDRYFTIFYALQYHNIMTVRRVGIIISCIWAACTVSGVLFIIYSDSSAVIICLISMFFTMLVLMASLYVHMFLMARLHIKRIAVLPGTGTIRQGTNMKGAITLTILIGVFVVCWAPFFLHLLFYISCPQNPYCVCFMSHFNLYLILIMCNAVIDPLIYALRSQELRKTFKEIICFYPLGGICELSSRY

EC50 [1]: 1270 nM
EC50 [2]: 630 nM
EC50 [3]: 16 nM
EC50 [4]: 7120 nM
Compound: C[C@@H]1NC(=O)[C@H](CC(N)=O)NC(=O)[C@@H](Cc2c[nH]c3ccccc23)[C@]23CCCN2C(=O)[C@@H](CSCC3=O)NC(=O)[C@@H](Cc2ccccc2)NC(=O)[C@H](Cc2cnc[nH]2)NC(=O)[C@@H](NC(=O)[C@@H](N)Cc2ccc(O)cc2)CSSC[C@@H](C(=O)N[C@@H](Cc2ccc(O)cc2)C(N)=O)NC(=O)[C@H](Cc2ccccc2)NC1=O
